From ChEMBL document CHEMBL1151773, “Synthesis and biological evaluation of amide derivatives of (5,6-dimethoxy-2,3-dihydro-1H-inden-1-yl)acetic acid as anti-inflammatory agents with reduced gastrointestinal ulcerogenecity” (Eur J Med Chem, 2008)

Legend:
Rattus norvegicus [1] = test: Antiinflammatory activity in Wistar rat assessed as inhibition of carrageenan-induced hind paw edema volume at 100 mg/kg, po administered 60 mins before carrageenan challenge after 24 hrs relative to control; assay type: functional
Rattus norvegicus [2] = test: Antiarthritic activity in Albino rat assessed as inhibition of Freund's complete adjuvant-induced paw volume at 100 mg/kg, po administered for 14 days daily once starting a day before adjuvant challenge measured on day 13; assay type: functional
Procedure, shortened: (§1)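 Female albino rats, 160±10 g, six per group, dosed orally once daily for 14 days starting the day before 0.1 ml Freund's complete adjuvant into the right hind paw subplantar surface. Both hind paw volumes, measured up to a mark at the lateral malleolus, taken before and daily after adjuvant.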

Rattus norvegicus [3] = test: Antipyretic activity in Wistar rat assessed as change in LPS-induced rectal temperature at 100 mg/kg, po administered 30 mins before LPS challenge after 5 hrs; assay type: functional
Procedure, shortened: (§2)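 Adult female Wistar rats, 170±20 g, fasted 24 h, dosed orally at 09:00; 30 min later E. coli 0111:B4 phenol-extracted LPS in apyrogenic saline given i.p. Rectal temperature by telethermometer probe just before and 1–7 h hourly after LPS; temperature index calculated from these readings. n = 6.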

Rattus norvegicus [4] = test: Antiinflammatory activity in […] 50 mg/kg, ip pretreated Wistar rat assessed as inhibition of carrageenan-induced hind paw edema volume at 100 mg/kg, po administered 60 mins before carrageenan challenge measured after 3 hrs; assay type: functional
Procedure, shortened: (§3)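 Rats pretreated with SKF-525A 50 mg/kg i.p.; 1 h later oral dose at 100 mg/kg. 1 h after dosing, 0.1 ml of 1% carrageenan given subplantar into the right hind paw.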

Rattus norvegicus [5] = test: Antiinflammatory activity in Wistar rat assessed as inhibition of carrageenan-induced hind paw edema volume at 100 mg/kg, po administered 60 mins before carrageenan challenge after 3 hrs relative to control; assay type: functional
Rattus norvegicus [6] = test: Antiinflammatory activity in Wistar rat assessed as inhibition of carrageenan-induced hind paw edema volume at 100 mg/kg, po administered 60 mins before carrageenan challenge after 1 hr relative to control; assay type: functional
Rattus norvegicus [7] = test: Gastrointestinal toxicity in Wistar rat assessed as ulcer index at 100 mg/kg, po after 14 days; assay type: organism-based; set-up: dose 100 mg/kg, route oral; details: in vivo, 336 h
Procedure, shortened: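 Gastric mucosa examined for ulceration at post-mortem of female albino rats sacrificed at the end of the 14-day once-daily oral dosing in the Freund's adjuvant arthritis study; ulcer index scored per animal. Mean ± SEM, n = 6.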

Rattus norvegicus [8] = test: Antiinflammatory activity in Wistar rat assessed as inhibition of carrageenan-induced hind paw edema volume at 100 mg/kg, po administered 60 mins before carrageenan challenge after 4 hrs relative to control; assay type: functional
Rattus norvegicus [9] = test: Antiinflammatory activity in […] 50 mg/kg, ip pretreated Wistar rat assessed as inhibition carrageenan-induced hind paw edema volume at 100 mg/kg, po administered 60 mins before carrageenan challenge measured after 2 hrs; assay type: functional; procedure, shortened: as §3
Rattus norvegicus [10] = test: Gastrointestinal toxicity in Wistar rat assessed as ulcer index at 100 mg/kg, po after 6 hrs; assay type: organism-based; set-up: dose 100 mg/kg, route oral; details: in vivo
Procedure, shortened: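 Female Wistar rats, 175±25 g, fasted 24 h, dosed orally once; sacrificed 6 h later by cervical dislocation. Stomach opened along greater curvature, saline-washed, mucosa inspected with a hand lens. Lesions graded I (edema/hyperemia/petechiae), II (hemorrhagic lesions with small erosions), III (deep ulcers); UI = nI + 2nII + 3nIII. Mean ± SEM, n = 6.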

Rattus norvegicus [11] = test: Antipyretic activity in Wistar rat assessed as change in LPS-induced rectal temperature at 100 mg/kg, po administered 30 mins before LPS challenge after 4 hrs; assay type: functional; procedure, shortened: as §2
Rattus norvegicus [12] = test: Antiinflammatory activity in […] 50 mg/kg, ip pretreated Wistar rat assessed as inhibition of carrageenan-induced hind paw edema volume at 100 mg/kg, po administered 60 mins before carrageenan challenge measured after 24 hrs; assay type: functional; procedure, shortened: as §3
Mus musculus = test: Analgesic activity in Swiss albino mouse assessed as inhibition of acetic acid-induced writhing at 100 mg/kg, po administered 60 mins before acetic acid challenge after 5 to 15 mins relative to control; assay type: functional
Procedure, shortened: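 Female Swiss albino mice, 20±5 g, fasted overnight with free water access, dosed orally; 1 h later injected i.p. with 1% v/v acetic acid at 0.1 ml/10 g. Writhes (full hind-limb extension) counted for 15 min, starting 5 min after injection; only animals giving 20 or more writhes used. % inhibition = 100(1−Wt/Wc) vs control group mean; six animals per group.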

Rattus norvegicus [13] = test: Antiinflammatory activity in […] 50 mg/kg, ip pretreated Wistar rat assessed as inhibition of carrageenan-induced hind paw edema volume at 100 mg/kg, po administered 60 mins before carrageenan challenge measured after 6 hrs; assay type: functional; procedure, shortened: as §3
Rattus norvegicus [14] = test: Antiinflammatory activity in […] 50 mg/kg, ip pretreated Wistar rat assessed as inhibition carrageenan-induced hind paw edema volume at 100 mg/kg, po administered 60 mins before carrageenan challenge measured after 1 hr; assay type: functional; procedure, shortened: as §3
Rattus norvegicus [15] = test: Antipyretic activity in Wistar rat assessed as change in LPS-induced rectal temperature at 100 mg/kg, po administered 30 mins before LPS challenge after 7 hrs; assay type: functional; procedure, shortened: as §2
Rattus norvegicus [16] = test: Antipyretic activity in Wistar rat assessed as change in LPS-induced rectal temperature at 100 mg/kg, po administered 30 mins before LPS challenge after 1 hr; assay type: functional; procedure, shortened: as §2
Rattus norvegicus [17] = test: Antiinflammatory activity in Wistar rat assessed as inhibition of carrageenan-induced hind paw edema volume at 100 mg/kg, po administered 60 mins before carrageenan challenge after 6 hrs relative to control; assay type: functional
Rattus norvegicus [18] = test: Antiinflammatory activity in […] 50 mg/kg, ip pretreated Wistar rat assessed as inhibition of carrageenan-induced hind paw edema volume at 100 mg/kg, po administered 60 mins before carrageenan challenge measured after 4 hrs; assay type: functional; procedure, shortened: as §3
Rattus norvegicus [19] = test: Antiinflammatory activity in Wistar rat assessed as inhibition of carrageenan-induced hind paw edema volume at 100 mg/kg, po administered 60 mins before carrageenan challenge after 2 hrs relative to control; assay type: functional
Rattus norvegicus [20] = test: Antipyretic activity in Wistar rat assessed as change in LPS-induced rectal temperature at 100 mg/kg, po administered 30 mins before LPS challenge after 6 hrs; assay type: functional; procedure, shortened: as §2
Rattus norvegicus [21] = test: Antipyretic activity in Wistar rat assessed as change in LPS-induced rectal temperature at 100 mg/kg, po administered 30 mins before LPS challenge after 2 hrs; assay type: functional; procedure, shortened: as §2
Rattus norvegicus [22] = test: Toxicity in Wistar rat assessed as mortality at up to 1000 mg/kg, po after 24 hrs; assay type: organism-based; set-up: dose 1000 mg/kg, route oral; details: in vivo
Rattus norvegicus [23] = test: Antiarthritic activity in Freund's complete adjuvant challenged Albino rat model assessed as change in body weight at 100 mg/kg, po administered for 14 days daily once starting a day before adjuvant challenge; assay type: functional; details: 336 h, read-out: INH
Rattus norvegicus [24] = test: Antiinflammatory activity in po dosed Wistar rat assessed as inhibition of carrageenan-induced hind paw edema volume administered 60 mins before carrageenan challenge; assay type: functional
Rattus norvegicus [25] = test: Antipyretic activity in Wistar rat assessed as change in LPS-induced rectal temperature at 100 mg/kg, po administered 30 mins before LPS challenge after 3 hrs; assay type: functional; procedure, shortened: as §2
Rattus norvegicus [26] = test: Antiarthritic activity in Albino rat assessed as inhibition of Freund's complete adjuvant-induced paw volume at 100 mg/kg, po administered for 14 days daily once starting a day before adjuvant challenge measured on day 8; assay type: functional; procedure, shortened: as §1
Rattus norvegicus [27] = test: Antiarthritic activity in Albino rat assessed as inhibition of Freund's complete adjuvant-induced paw volume at 100 mg/kg, po administered for 14 days daily once starting a day before adjuvant challenge measured on day 3; assay type: functional; procedure, shortened: as §1

CCCCCCNC(=O)CC1CCc2cc(OC)c(OC)cc21 (stereo not drawn)
inhibition in vivo at 100 mg/kg (Rattus norvegicus [1]): 43.3%
inhibition in vivo at 100 mg/kg (Rattus norvegicus [2]): 39.4%
Activity (Rattus norvegicus [3]): 0.38 °C
inhibition (INH) (Rattus norvegicus [4]): 43.08%
inhibition in vivo at 100 mg/kg (Rattus norvegicus [5]): 40.6%
inhibition in vivo at 100 mg/kg (Rattus norvegicus [6]): 46.9%
UI (Rattus norvegicus [7]): 0
inhibition in vivo at 100 mg/kg (Rattus norvegicus [8]): 39.1%
inhibition (INH) (Rattus norvegicus [9]): 36.58%
UI (Rattus norvegicus [10]): 0
Activity (Rattus norvegicus [11]): 0.11 °C
inhibition (INH) (Rattus norvegicus [12]): 45.45%
inhibition in vivo at 100 mg/kg (Mus musculus): 82.2%
inhibition (INH) (Rattus norvegicus [13]): 40.42%
inhibition (INH) (Rattus norvegicus [14]): 52.38%
Activity (Rattus norvegicus [15]): 0.54 °C
Activity (Rattus norvegicus [16]): -0.56 °C
inhibition in vivo at 100 mg/kg (Rattus norvegicus [17]): 39.8%
inhibition (INH) (Rattus norvegicus [18]): 38.6%
inhibition in vivo at 100 mg/kg (Rattus norvegicus [19]): 31%
Activity (Rattus norvegicus [20]): 0.53 °C
Activity (Rattus norvegicus [21]): -0.94 °C
Activity (Rattus norvegicus [22]): Non-toxic
inhibition in vivo at 100 mg/kg (Rattus norvegicus [23]): 7.64 g
ED30 (Rattus norvegicus [24]): 24 mg/kg
Activity (Rattus norvegicus [25]): -0.23 °C
inhibition in vivo at 100 mg/kg (Rattus norvegicus [26]): 28.8%
inhibition in vivo at 100 mg/kg (Rattus norvegicus [27]): 31.2%
